# Laboratory results taken from article PMC4079330 (Journal of Medicinal Chemistry, 2014).
# How the values were obtained:
# Type in all cases: cell-based
# [1] = system: iNOS protein in RAW 264.7 cells; test: Western blot of iNOS protein; details: 20 ng/mL LPS, normalized to GAPDH
# [2] = system: RAW 264.7 cells; test: WST1 cell viability assay; details: concentrations up to 100 μM
# Outline: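 Viability was read at every concentration tested in the NO assay, in RAW 264.7 cells given 20 ng/mL LPS plus a range of test compound concentrations. LC50 was taken as the concentration giving 50% cell viability. Test compound purity was above 95% by 1H NMR.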
# [3] = system: NF-κB signaling through tumor necrosis factor receptor (TNFR) in HEK 293T cells; test: SEAP reporter assay, TNF-α; details: 50 ng/mL TNF-α
# [4] = system: NF-κB activation through TLR3 in HEK 293T cells; test: SEAP reporter assay, Poly I:C; details: 2.5 μg/mL Poly I:C, concentrations up to 100 μM
# [5] = system: NF-κB activation through TLR4 in HEK 293T cells; test: SEAP reporter assay, LPS; details: 20 ng/mL LPS, concentrations up to 100 μM
# [6] = system: TNF-α in RAW 264.7 cells; test: TNF-α ELISA; details: supernatant from nitric oxide plates
# [7] = system: iNOS (NOS2) mRNA in RAW 264.7 cells; test: Quantitative RT-PCR of iNOS mRNA, LPS; details: 20 ng/mL LPS, 20 h, maximal decrease over tested concentrations
# Outline: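 Quantitative real-time PCR for iNOS mRNA in RAW 264.7 cells co-incubated with 20 ng/mL LPS and a range of test compound concentrations for 20 h. Values expressed as fold change, with ligand-induced cells set to 1. Three biological replicates, each in technical duplicate, were averaged, with standard deviation as error.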
compound,measurement,setting,value
"CC(C)(C)OC(=O)N(Cc1ccco1)C(=O)c1ccc(CN2C(=O)c3ccccc3S2(=O)=O)cc1 [compound 103, tert-butyl N-(furan-2-ylmethyl)-N-{4-[(1,1,3-trioxo-2,3-dihydro-1λ^6,2-benzothiazol-2-yl)methyl]benzoyl}carbamate]",iNOS protein expression,[1],reduces iNOS protein expression in a dose-dependent fashion
same,cytotoxicity,[2],no cytotoxicity
same,NF-κB signaling (SEAP),[3],unaffected
same,NF-κB activation (SEAP),[4],did not down-regulate NF-κB activation
same,NF-κB activation (SEAP),[5],did not down-regulate NF-κB activation
same,TNF-α cytokine levels,[6],no change in TNF-α cytokine levels
same,decrease of iNOS mRNA,[7],up to 67%
